Results published in ChEMBL document CHEMBL4145601, “Novel Nitric Oxide Donors of Phenylsulfonylfuroxan and 3-Benzyl Coumarin Derivatives as Potent Antitumor Agents” (ACS Med Chem Lett, 2018).
Calls of active or inactive are those of the source. The calls are words filed in the database; no cut-off is given here.

Legend:
[1] = test system: WI-38; assay: Cytotoxicity against human WI38 cells after 72 hrs by MTS assay; assay type: cell-based; settings: WI-38, 72 h
Outline: (§1)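 Non-tumour human cells were HUVEC (umbilical vein endothelial), T29 (immortalized, nontumorigenic ovarian epithelial), WI-38 (lung fibroblasts) and MCF-10A (nontumorigenic breast epithelial). Viability was read by tetrazolium assay. IC50 is the mean of triplicate determinations.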

[2] = test system: HeLa; assay: Antiproliferative activity against human HeLa cells after 48 hrs by MTT assay; assay type: functional, cell-based
Outline: (§2)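 Human tumour lines were HeLa (cervical), SKOV3, OVCA429, OVCA433 and A2780 (ovarian), A549 (non-small cell lung), MDA-MB-231 and MCF-7 (breast), and KB (oral epidermoid). Antiproliferation was read by MTT assay. IC50 is the mean of triplicate determinations.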

[3] = test system: SK-OV-3; assay: Antiproliferative activity against human SKOV3 cells after 48 hrs by MTT assay; assay type: functional, cell-based; settings: SK-OV-3, 48 h; outline: as §2
[4] = test system: A549; assay: Antiproliferative activity against human A549 cells after 48 hrs by MTT assay; assay type: functional, cell-based; settings: A549, 48 h; outline: as §2
[5] = Antiproliferative activity against human OVCA429 cells after 48 hrs by MTT assay; assay type: functional, cell-based; settings: OVCA429, 48 h; outline: as §2
[6] = Antiproliferative activity against human OVCA433 cells after 48 hrs by MTT assay; assay type: functional, cell-based; settings: OVCA433, 48 h; outline: as §2
[7] = test system: A2780; assay: Antiproliferative activity against human A2780 cells after 48 hrs by MTT assay; assay type: functional, cell-based; settings: A2780, 48 h; outline: as §2
[8] = test system: MDA-MB-231; assay: Antiproliferative activity against human MDA-MB-231 cells after 48 hrs by MTT assay; assay type: functional, cell-based; settings: MDA-MB-231, 48 h
[9] = test system: MCF7; assay: Antiproliferative activity against human MCF7 cells after 48 hrs by MTT assay; assay type: functional, cell-based; settings: MCF7, 48 h; outline: as §2
[10] = test system: KB; assay: Antiproliferative activity against human KB cells after 48 hrs by MTT assay; assay type: functional, cell-based; outline: as §2
[11] = test system: MV4-11; assay: Antiproliferative activity against human MV411 cells after 72 hrs by MTS assay; assay type: functional, cell-based; settings: MV4-11, 72 h
Outline: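 Human myeloid leukaemia MV-4-11 cells; antiproliferation read by MTS assay. IC50 is the mean of triplicate determinations.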

[12] = test system: MM1.S; assay: Antiproliferative activity against human MM1S cells after 72 hrs by MTS assay; assay type: functional, cell-based
[13] = Antiproliferative activity against human A2780/CDDP cells after 48 hrs by MTT assay; assay type: functional, cell-based
Outline: (§3)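 Drug-resistant human tumour lines were A2780/CDDP (cisplatin-resistant ovarian), MDA-MB-231/Gem (gemcitabine-resistant breast), MCF-7/ADR and KB-V. Antiproliferation was read by MTT assay. IC50 is the mean of triplicate determinations.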

[14] = Antiproliferative activity against human MDA-MB-231/Gem cells after 48 hrs by MTT assay; assay type: functional, cell-based
[15] = test system: NCI/ADR-RES; assay: Antiproliferative activity against human MCF7/ADR cells after 48 hrs by MTT assay; assay type: functional, cell-based; outline: as §3
[16] = Antiproliferative activity against human KBV cells after 48 hrs by MTT assay; assay type: functional, cell-based; outline: as §3
[17] = Selectivity ratio of IC50 for human A2780 cells to IC50 for A2780/CDDP cells; assay type: functional
Outline: (§4)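 Selectivity ratio = IC50 in the drug-sensitive parent line / IC50 in its resistant subline (A2780 vs A2780/CDDP, MDA-MB-231 vs MDA-MB-231/Gem, MCF-7 vs MCF-7/ADR, KB vs KB-V). Each IC50 came from MTT assays, mean of triplicates.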

[18] = Selectivity ratio of IC50 for human MDA-MB-231 cells to IC50 for MDA-MB-231/Gem cells; assay type: functional; outline: as §4
[19] = Selectivity ratio of IC50 for human MCF7 cells to IC50 for MCF7/ADR cells; assay type: functional; outline: as §4
[20] = Selectivity ratio of IC50 for human KB cells to IC50 for KBV cells; assay type: functional; outline: as §4
[21] = test system: HUVEC; assay: Cytotoxicity against HUVEC after 48 hrs by MTT assay; assay type: cell-based; settings: Homo sapiens; outline: as §1
[22] = Cytotoxicity against human T29 cells after 48 hrs by MTT assay; assay type: cell-based; settings: T29, 48 h; outline: as §1
[23] = Drug metabolism in human A2780 cells assessed as nitric oxide release at 100 uM after 150 mins by Griess assay; assay type: ADME, cell-based; settings: a2780, 2.5 h
[24] = biological target: Dual specificity mitogen-activated protein kinase kinase; MEK1/2 (Homo sapiens) (UniProt P36507+Q02750); assay: Inhibition of MEK (unknown origin); assay type: protein assay
Chain of Dual specificity mitogen-activated protein kinase kinase; MEK1/2 (Homo sapiens) (P36507 whole entry, looked up): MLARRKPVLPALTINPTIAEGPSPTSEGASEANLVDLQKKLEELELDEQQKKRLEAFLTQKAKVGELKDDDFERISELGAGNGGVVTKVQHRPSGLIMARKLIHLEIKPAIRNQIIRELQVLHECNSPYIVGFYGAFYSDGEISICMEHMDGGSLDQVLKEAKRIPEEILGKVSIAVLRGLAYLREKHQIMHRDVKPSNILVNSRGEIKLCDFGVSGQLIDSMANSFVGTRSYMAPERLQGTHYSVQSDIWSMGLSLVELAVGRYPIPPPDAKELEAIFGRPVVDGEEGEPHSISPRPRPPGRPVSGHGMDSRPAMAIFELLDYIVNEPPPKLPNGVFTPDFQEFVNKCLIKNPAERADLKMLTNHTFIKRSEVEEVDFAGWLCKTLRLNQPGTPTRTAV
Chain of Dual specificity mitogen-activated protein kinase kinase; MEK1/2 (Homo sapiens) (Q02750 whole entry, looked up): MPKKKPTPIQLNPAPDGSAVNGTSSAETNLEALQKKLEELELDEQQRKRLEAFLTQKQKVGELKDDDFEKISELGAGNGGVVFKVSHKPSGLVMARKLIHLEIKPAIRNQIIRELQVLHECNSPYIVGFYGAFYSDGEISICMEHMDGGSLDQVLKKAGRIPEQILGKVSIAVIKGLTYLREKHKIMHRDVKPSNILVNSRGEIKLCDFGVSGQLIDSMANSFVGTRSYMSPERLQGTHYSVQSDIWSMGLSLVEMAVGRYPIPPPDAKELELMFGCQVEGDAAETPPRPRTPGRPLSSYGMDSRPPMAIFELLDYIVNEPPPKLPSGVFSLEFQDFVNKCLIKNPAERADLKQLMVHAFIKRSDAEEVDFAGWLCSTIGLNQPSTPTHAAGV

[25] = Resistance ratio of IC50 for human MDA-MB-231/Gem cells to IC50 for human MDA-MB-231 cells; assay type: functional
Outline: (§5)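 Resistance ratio = IC50 in the resistant line / IC50 in the drug-sensitive parent line. Each IC50 came from MTT assays, mean of triplicate determinations.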

[26] = Resistance ratio of IC50 for human KBV cells to IC50 for human KB cells; assay type: functional; outline: as §5

Compound | IC50 [1] [nM] | IC50 [2] [nM] | IC50 [3] [nM] | IC50 [4] [nM] | IC50 [5] [nM] | IC50 [6] [nM] | IC50 [7] [nM] | IC50 [8] [nM] | IC50 [9] [nM] | IC50 [10] [nM] | IC50 [11] [nM] | IC50 [12] [nM] | IC50 [13] [nM] | IC50 [14] [nM] | IC50 [15] [nM] | IC50 [16] [nM] | Ratio IC50 [17] | Ratio IC50 [18] | Ratio IC50 [19] | Ratio IC50 [20] | other results
COc1cc(OCCOc2no[n+]([O-])c2S(=O)(=O)c2ccccc2)ccc1C(=O)/C=C/c1ccccc1 | 440 | 17.8 | 35.8 | 3.3 | 4.4 | 10.1 | 8.7 | 0.5 | 1860 | 2180 | 29.3 | 28 | 51.7 | 10.5 | 18 | 13.9 | 0.2 | 0.05 | 103.6 | 157 | IC50 [21]: 410 nM; IC50 [22]: 2500 nM; Drug metabolism [23]: Metabolite_Detected; inhibition [24]: inactive
CNS(=O)(=O)Nc1cccc(Cc2c(C)c3ccc(OCCOc4no[n+]([O-])c4S(=O)(=O)c4ccccc4)cc3oc2=O)c1 | 1360 | 15.4 | 19.2 | 7.9 | 6.1 | 16.3 | 10.2 | 1.1 | 3130 | 1140 | 66.3 | 24 | 47.2 | 50.4 | 50.1 | 65.4 | 0.2 | 0.02 | 62.5 | 17.5 | IC50 [21]: 190 nM; IC50 [22]: > 5000 nM; Drug metabolism [23]: Metabolite_Detected; inhibition [24]: inactive
Nc1ccn([C@@H]2O[C@H](CO)[C@@H](O)C2(F)F)c(=O)n1 [GEMCITABINE] | – | – | – | – | – | – | – | 36.4 | – | – | – | – | – | > 50000 | – | – | – | – | – | – | Ratio IC50 [25]: >1373
CC[C@]1(O)C[C@H]2CN(CCc3c([nH]c4ccccc34)[C@@](C(=O)OC)(c3cc4c(cc3OC)N(C=O)[C@H]3[C@@](O)(C(=O)OC)[C@H](OC(C)=O)[C@]5(CC)C=CCN6CC[C@]43[C@@H]65)C2)C1 [VINCRISTINE] | – | – | – | – | – | – | – | – | – | 0.65 | – | – | – | – | – | 417 | – | – | – | – | Ratio IC50 [26]: 646
COc1cccc2c1C(=O)c1c(O)c3c(c(O)c1C2=O)C[C@@](O)(C(=O)CO)C[C@@H]3O[C@H]1C[C@H](N)[C@H](O)[C@H](C)O1 [DOXORUBICIN] | – | – | – | – | – | – | – | – | – | – | – | – | – | – | > 100000 | – | – | – | – | – | –
COCCOc1no[n+]([O-])c1S(=O)(=O)c1ccccc1 | – | 8830 | 3910 | 4780 | 5170 | 4390 | 1640 | 1230 | 3500 | 3690 | – | – | 4820 | 4750 | 7840 | 1960 | 0.3 | 0.3 | 0.5 | 1.9 | –
